Experimental data from ChEMBL document CHEMBL1123882, “Potential antitumor agents. 51. Synthesis and antitumor activity of substituted phenazine-1-carboxamides” (J Med Chem, 1987).

How the values were obtained:
L1210 = test: Nanomolar concentration required to reduce the growth of L1210 cells in culture to 50% of control values after 70 h (in vitro); format: functional, cell-based; conditions: Mus musculus, L1210, 70 h
Summary of the method: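 L1210 cells were grown in culture with drug for 70 h. IC50 is the drug concentration (nM) reducing growth to 50% of control values.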

[1] = Lipophilicity (HPLC); format: physicochemical
P388 [2] = test: Optimal dose in mg/kg administered intraperitoneally on days 1,5 and 9 required to inhibit the growth of P388 leukemia cells was determined (in vivo); format: functional, Mus musculus
Summary of the method: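 Mice were inoculated ip with 10^6 P388 cells. Drug was given ip as a solution in 0.1 mL 30% v/v EtOH/water on days 1, 5 and 9. The optimal dose (mg/kg per day) is the one giving maximal increase in life span; survivors were scored at 50 days, in groups of six.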

[3] = (§1) Optimal dose required after intraperitoneal administration on days 5,9 and 13 to inhibit the growth of lewis lung carcinoma (LL) cells was determined (in vivo); format: functional, Mus musculus
Summary of the method: (§2)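 Mice were inoculated iv with 10^6 Lewis lung cells. Drug was given ip in 0.1 mL 30% v/v EtOH/water on days 5, 9 and 13. The optimal dose (mg/kg per day) is the one giving maximal increase in life span; survivors were scored at 60 days, in groups of six.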

[4] = (§3) Average increase in life span of treated animals over control groups of tumor-bearing untreated animals when given at optimal dose (in vivo); format: functional, Mus musculus
Summary of the method: (§4)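 Mice inoculated ip with 10^6 P388 cells (drug ip on days 1, 5, 9) or iv with 10^6 Lewis lung cells (drug ip on days 5, 9, 13). Drug given as a solution in 0.1 mL 30% v/v EtOH/water, in mg/kg per day. Value is the average life-span increase versus untreated tumor-bearing controls at the optimal dose. Significance thresholds: ILS >20% (P388), >40% (LL). Groups of six.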

P388 [5] = test: as §3; format: functional, Mus musculus; summary of the method: as §4
[6] = system: Lewis lung carcinoma cell line; test: Average increase in life span of treated animals over control groups of tumor-bearing untreated animals when given at optimal dose;NA means no significant activity (in vivo); format: functional, organism-based; conditions: Mus musculus
Summary of the method: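 Mice received drug ip as a solution in 0.1 mL 30% v/v EtOH/water at the optimal dose. For P388, 10^6 cells were inoculated ip and drug given on days 1, 5 and 9. For LL, 10^6 cells were inoculated iv and drug given on days 5, 9 and 13. ILS is the mean life-span increase over untreated tumor-bearing controls, significant above 20% (P388) or 40% (LL). Groups were of six. NA means no significant activity up to acutely toxic doses.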

[7] = system: Lewis lung carcinoma cell line; test: as §1; format: functional, Mus musculus; summary of the method: as §2

| SMILES | IC50 (L1210) [nM] | Rm [1] | OD (P388 [2]) [mg/kg/day] | OD [3] [mg/kg/day] | ILS max [4] | ILS max (P388 [5]) | ILS max [6] | OD [7] [mg/kg/day] |
| --- | --- | --- | --- | --- | --- | --- | --- | --- |
| CN(C)CCNC(=O)c1cccc2c1nc1ccccc1[n+]2[O-] | 3000 | -0.58 | 150 | 150 | 51 | 81 |  |  |
| CN(C)CCCCNC(=O)c1cccc2nc3ccccc3nc12 | 1170 | -0.11 | 150 |  |  | 49 | Not significant | 225 |
